We go through two molecules from ChEMBL document CHEMBL2375276, “Antibacterial oxazolidinone analogues having a N-hydroxyacetyl-substituted seven-membered [1,2,5]triazepane or [1,2,5]oxadiazepane C-ring unit” (Eur J Med Chem, 2013).

For data set [1], the system named is Enterococcus faecalis. In words: Antibacterial activity against Enterococcus faecalis SR1004 clinical isolate assessed as growth inhibition by CLSI broth microdilution method. Format: functional. The gist of the method:
(§1)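 MIC by CLSI broth microdilution in cation-adjusted Mueller-Hinton broth; S. pneumoniae medium supplemented with 5% lysed horse blood.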
On the technique in general: Broth dilution looks for growth in wells or tubes with falling amounts of substance.

Data set [2] deals with Enterococcus faecium. In words: Ratio of eperezolid MIC to compound MIC for Enterococcus faecium SR7940 clinical isolate. Format: functional.
Data set [3] concerns the target Cytochrome P450 2D6 (Homo sapiens, UniProt P10635). The experiment in a line: Inhibition of human CYP2D6 assessed as dextromethorphan O-demethylation after 20 mins by LC/MS/MS analysis. The format is ADME. The essentials: (§2)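 Human liver microsomes (0.2 mg protein/mL) with 1 mM NADPH in 50 mM HEPES pH 7.4, 10 mM MgCl2, 0.1 mM EDTA. After centrifugation, supernatant metabolite measured by LC/MS/MS. Standard curve from authentic metabolite cocktail added to unincubated reaction mix.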

Data set [4] relates to Staphylococcus aureus. The experiment in a line: Ratio of linezolid MIC to compound MIC for Staphylococcus aureus SR20549 clinical isolate. Format: functional.
For data set [5], the system named is Staphylococcus aureus. In words: Antibacterial activity against methicillin-resistant Staphylococcus aureus SR3637 assessed as growth inhibition by CLSI broth microdilution method. Format: functional. The gist of the method: (§3)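 MIC by CLSI broth microdilution in cation-adjusted Mueller-Hinton broth. Lowest concentration inhibiting growth taken as MIC.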
The subject of data set [6] is Streptococcus pneumoniae. In words: Antibacterial activity against Streptococcus pneumoniae SR26207 clinical isolate assessed as growth inhibition by CLSI broth microdilution method. The format is functional. The gist of the method: as §1
In data set [7] the target is T1, Cytochrome P450 1A2 (Homo sapiens, UniProt P05177).
T1 sequence (P05177 whole entry): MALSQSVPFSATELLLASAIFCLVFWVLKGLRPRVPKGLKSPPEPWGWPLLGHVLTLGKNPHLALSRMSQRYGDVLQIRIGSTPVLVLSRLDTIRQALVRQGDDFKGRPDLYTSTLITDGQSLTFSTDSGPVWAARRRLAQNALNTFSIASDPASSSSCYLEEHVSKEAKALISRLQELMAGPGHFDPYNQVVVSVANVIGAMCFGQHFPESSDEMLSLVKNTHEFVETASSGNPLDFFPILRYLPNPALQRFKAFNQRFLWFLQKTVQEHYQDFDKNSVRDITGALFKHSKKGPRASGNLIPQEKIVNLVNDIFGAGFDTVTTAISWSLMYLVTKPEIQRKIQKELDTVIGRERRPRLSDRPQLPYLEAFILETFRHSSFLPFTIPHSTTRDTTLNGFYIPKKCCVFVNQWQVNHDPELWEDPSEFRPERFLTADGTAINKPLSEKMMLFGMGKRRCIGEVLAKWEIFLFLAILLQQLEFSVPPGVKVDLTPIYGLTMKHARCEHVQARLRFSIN
In words: Inhibition of human CYP1A2 assessed as ethoxyresorufin O-deethylation after 20 mins by fluorescence plate reader analysis. Format: ADME. The gist of the method: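 Human liver microsomes (0.2 mg protein/mL) with 1 mM NADPH in 50 mM HEPES pH 7.4, 10 mM MgCl2, 0.1 mM EDTA. After centrifugation, supernatant read on a fluorescence plate reader. Standard curve from authentic metabolite added to unincubated reaction mix.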

Data set [8] has as its system Enterococcus faecalis. In words: Ratio of eperezolid MIC to compound MIC for Enterococcus faecalis SR1004 clinical isolate. The format is functional.
Data set [9] deals with Enterococcus faecium. In words: Antibacterial activity against Enterococcus faecium SR7940 clinical isolate assessed as growth inhibition by CLSI broth microdilution method. Format: functional. The essentials: as §1
The test system of data set [10] is Moraxella catarrhalis. The experiment in a line: Ratio of eperezolid MIC to compound MIC for Moraxella catarrhalis SR26840 clinical isolate. Format: functional.
For data set [11], the system named is Staphylococcus aureus. The experiment in a line: Antibacterial activity against methicillin-resistant Staphylococcus aureus SR3637 infected in JCL/ICR mouse systemic infection model assessed as mortality administered as iv measured over 7 days. Format: functional. To be noted: 168 h. The essentials: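 Five-week-old male JCL/ICR mice (20–25 g), five per group. Infected intraperitoneally with 0.5 or 1.0 mL bacterial suspension (about 100× LD50). Intravenous dosing 1 h post-infection. Mortality followed 7 days; ED50 with 95% confidence limits by logit method.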

Data set [12] deals with Cytochrome P450 3A4 (Homo sapiens, UniProt P08684). The experiment in a line: Inhibition of human CYP3A4 assessed as terfenadine hydroxylation after 20 mins by LC/MS/MS analysis. Format: ADME. The essentials:
as §2

Data set [13] concerns the target T2, MAO-A (Rattus norvegicus, UniProt P21396).
T2 sequence (P21396 whole entry): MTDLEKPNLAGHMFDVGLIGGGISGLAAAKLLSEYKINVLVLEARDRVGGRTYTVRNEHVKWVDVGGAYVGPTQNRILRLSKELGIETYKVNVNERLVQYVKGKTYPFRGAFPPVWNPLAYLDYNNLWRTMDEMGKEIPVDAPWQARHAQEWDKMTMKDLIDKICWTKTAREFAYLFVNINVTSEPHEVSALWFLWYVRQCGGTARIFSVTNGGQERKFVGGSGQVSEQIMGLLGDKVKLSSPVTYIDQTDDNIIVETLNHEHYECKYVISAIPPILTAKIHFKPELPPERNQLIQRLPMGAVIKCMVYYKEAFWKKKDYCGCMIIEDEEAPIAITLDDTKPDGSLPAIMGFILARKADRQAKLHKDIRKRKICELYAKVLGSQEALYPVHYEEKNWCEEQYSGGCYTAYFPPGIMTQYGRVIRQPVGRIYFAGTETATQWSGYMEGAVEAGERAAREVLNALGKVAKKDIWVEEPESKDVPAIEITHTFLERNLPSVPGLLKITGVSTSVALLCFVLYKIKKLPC
The experiment in a line: Inhibition of MAO-A in rat forebrain using [14C]5-HT as substrate at 30 uM incubated for 20 mins prior to substrate addition measured after 5 mins by liquid scintillation counting analysis relative to control. Format: tissue-based. Particulars: probe [14C]5-HT.

Data set [14] has as its system Enterococcus faecium. The experiment in a line: Ratio of linezolid MIC to compound MIC for Enterococcus faecium SR7940 clinical isolate. Format: functional.
Data set [15] concerns Haemophilus influenzae. The experiment in a line: Antibacterial activity against Haemophilus influenzae SR27914 clinical isolate assessed as growth inhibition by CLSI broth microdilution method. Format: functional. The gist of the method: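 MIC by CLSI broth microdilution using Haemophilus test medium.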
For data set [16], the system named is Moraxella catarrhalis. In words: Ratio of linezolid MIC to compound MIC for Moraxella catarrhalis SR26840 clinical isolate. Format: functional.
Data set [17] deals with Staphylococcus aureus. The experiment in a line: Antibacterial activity against linezolid-resistant Staphylococcus aureus NRS271 assessed as growth inhibition by CLSI broth microdilution method. The format is functional. The essentials: as §3
Data set [18] deals with Staphylococcus aureus. The experiment in a line: Antibacterial activity against Staphylococcus aureus Smith assessed as growth inhibition by CLSI broth microdilution method. Format: functional. The essentials: as §1
The subject of data set [19] is Staphylococcus aureus. In words: Ratio of eperezolid MIC to compound MIC for Staphylococcus aureus Smith. The format is functional.
Data set [20] has as its system Haemophilus influenzae. In words: Ratio of linezolid MIC to compound MIC for Haemophilus influenzae SR27914 clinical isolate. Format: functional.

A word on the IC50: it is the concentration that inhibits the measured activity by half. The ED50 is the dose that gives a 50% effect, or the effect in half of the subjects. In general, inhibition refers to the relative decrease from the control value, in per cent.

Structures are written as SMILES. Values after ≈ are worked out from the molar mass of the structure shown.

Sequence of Cytochrome P450 3A4 (P08684 whole entry): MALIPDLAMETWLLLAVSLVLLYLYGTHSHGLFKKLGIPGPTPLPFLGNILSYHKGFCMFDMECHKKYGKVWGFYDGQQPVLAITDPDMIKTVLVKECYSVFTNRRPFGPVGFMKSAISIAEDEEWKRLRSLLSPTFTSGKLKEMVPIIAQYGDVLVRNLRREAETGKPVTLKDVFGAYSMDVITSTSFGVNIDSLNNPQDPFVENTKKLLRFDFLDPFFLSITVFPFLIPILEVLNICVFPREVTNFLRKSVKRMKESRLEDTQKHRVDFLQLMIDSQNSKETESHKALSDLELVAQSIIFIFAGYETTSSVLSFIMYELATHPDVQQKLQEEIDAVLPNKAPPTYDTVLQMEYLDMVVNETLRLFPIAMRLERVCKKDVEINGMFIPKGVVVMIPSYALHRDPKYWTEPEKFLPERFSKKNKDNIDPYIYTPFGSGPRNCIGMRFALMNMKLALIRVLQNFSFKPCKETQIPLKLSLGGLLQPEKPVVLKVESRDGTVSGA
Sequence of Cytochrome P450 2D6 (P10635 whole entry): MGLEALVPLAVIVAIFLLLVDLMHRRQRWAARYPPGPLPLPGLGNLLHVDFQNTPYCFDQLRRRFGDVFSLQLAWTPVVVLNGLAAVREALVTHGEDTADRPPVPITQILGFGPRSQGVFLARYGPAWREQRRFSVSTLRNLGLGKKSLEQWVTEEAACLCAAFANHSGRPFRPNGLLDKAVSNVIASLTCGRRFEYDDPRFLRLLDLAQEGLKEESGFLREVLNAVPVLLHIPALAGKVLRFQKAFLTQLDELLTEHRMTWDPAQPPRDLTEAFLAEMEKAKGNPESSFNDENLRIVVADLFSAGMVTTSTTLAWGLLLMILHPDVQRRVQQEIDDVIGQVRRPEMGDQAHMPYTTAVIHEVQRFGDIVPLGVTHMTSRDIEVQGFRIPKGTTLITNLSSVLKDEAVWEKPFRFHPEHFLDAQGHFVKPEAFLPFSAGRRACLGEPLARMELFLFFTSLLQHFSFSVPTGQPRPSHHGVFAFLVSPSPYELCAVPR

For the molecule `COC(=S)NC[C@H]1CN(c2ccc(N3CCNN(C(=O)CO)CC3)c(F)c2)C(=O)O1`, the MIC in data set [1] worked out at 0.5 µg/mL (≈ 1.13 µM); in data set [5], 0.25 µg/mL (≈ 0.566 µM); in [6], 0.125 µg/mL (≈ 0.283 µM); in [9] it was 0.25 µg/mL (≈ 0.566 µM); in [15], 4 µg/mL (≈ 9.06 µM); in data set [17] it was 2 µg/mL (≈ 4.53 µM). Besides, the MIC in data set [18] stood at 0.25 µg/mL (≈ 0.566 µM). The Ratio in data set [2], in data set [4], in data set [8], in data set [10], in data set [14] and in [16] was 4 each time. The Ratio in data set [19] and in data set [20] was 4 each time. Moreover, the 50% inhibitory concentration (IC50) in data set [3], in [7] and in data set [12] was over 20 µM in each case. For the same molecule, in data set [11], the ED50 was found to be 0.94 mg/kg. The molecule further gave an inhibition at 5 min, 30 µM in data set [13] of 48.2%.

As for `COC(=S)NC[C@H]1CN(c2cc(F)c(N3CCNN(C(=O)CO)CC3)c(F)c2)C(=O)O1`, the MIC is 0.25 µg/mL (≈ 0.544 µM) in [1]; 0.25 µg/mL (≈ 0.544 µM) in [5]; at most 0.063 µg/mL in data set [6]; 0.25 µg/mL (≈ 0.544 µM) in [9]; 4 µg/mL (≈ 8.71 µM) in [15]; 2 µg/mL (≈ 4.35 µM) in data set [17]. Besides, in [18], the MIC was 0.25 µg/mL (≈ 0.544 µM). The Ratio in [2], in data set [4], in data set [8], in [10], in [14] and in [16] was 4 throughout. Further, the Ratio in data set [19] and in data set [20] was 4 in each case. For the same molecule, the IC50 in [3], in data set [7] and in data set [12] was over 20 µM throughout. The median effective dose (ED50) in data set [11] was 0.77 mg/kg. In addition, the inhibition at 5 min, 30 µM in data set [13] is 12.4%.
